CAL PDZ FP-1: inhibitors of human CAL PDZ peptide binding. purified CAL PDZ, TMR-peptide fluorescence polarization, 1 h. inhibition, % at 24.9 µM. 300,000 compounds, 0.92% hits. AID 602252;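 active = mean inhibition of at least 30% with at least half of replicates also reaching 30%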;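 note: 0% = DMSO neutral control and 100% = excess unlabeled competitor peptide PRC23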
CAL PDZ FP-2: human CAL PDZ-peptide interaction inhibition; inhibition, % at 20 µM; 330,000 compounds, 0.02% hits; Q9HD26; purified CAL PDZ, TMR-peptide fluorescence polarization, 1 h;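 active = highest replicate inhibition of at least 40%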;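 note: plate controls were DMSO neutral control wells for no effect and unlabeled competitor peptide control wells for full effect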
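Material: tagged CAL PDZ protein CerCALP, purified; buffer or medium: sodium phosphate/NaCl buffer pH 7.4 with TCEP, IgG, Thesit; also added: fluorescent TMR peptide probe; schedule: 1 h incubation at room temperature before polarization reading; technique: fluorescence polarization from S- and P-plane intensities, G-factor corrected; control set: unlabelled peptide and DMSO controls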
RAD54 inh: inhibitors of human RAD54 branch migration | 360,000 compounds, 0.14% hits | AID 602329 | inhibition, % at 10.4 µM | Q92698 | RAD54 Holliday junction branch migration, FAM/BHQ fluorescence;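 active = mean normalized replicate activity at least 40 and at least half of replicates scoring 40 or more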;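 note: 0% = median of neutral control wells and 100% = median of positive control wells; inhibitors cause a drop in the FAM fluorescence signal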
ERp5 block: inhibitors of human ERp5 | Q15084 | ERp5 insulin aggregation, absorbance 650 nm, 90 min | inhibition, % at 9.99 µM | 350,000 compounds, 0.05% hits | AID 651711;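 active = mean replicate inhibition above about 25%, with every replicate also reaching it, limit read from the data, passing the limit was not always enough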
Target sequence (Q15084 whole entry, looked up): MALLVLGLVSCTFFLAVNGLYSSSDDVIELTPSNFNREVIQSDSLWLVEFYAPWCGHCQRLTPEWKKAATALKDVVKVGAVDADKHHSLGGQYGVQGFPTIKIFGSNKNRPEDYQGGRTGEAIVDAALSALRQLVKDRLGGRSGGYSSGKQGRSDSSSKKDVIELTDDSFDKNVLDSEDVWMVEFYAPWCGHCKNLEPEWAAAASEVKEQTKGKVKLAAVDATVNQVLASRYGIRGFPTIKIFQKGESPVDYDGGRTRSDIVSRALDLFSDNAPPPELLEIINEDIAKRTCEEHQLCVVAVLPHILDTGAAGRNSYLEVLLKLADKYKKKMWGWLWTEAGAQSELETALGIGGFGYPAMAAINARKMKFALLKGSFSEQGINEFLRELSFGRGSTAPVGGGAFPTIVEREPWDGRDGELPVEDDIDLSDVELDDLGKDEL
RAD52 anneal inh: blocks human RAD52 DNA annealing | P43351 | recombinant RAD52 DNA annealing, FRET fluorescence | inhibition, % at 18.7 µM | 360,000 compounds, 0.46% hits;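 active = every replicate showing at least 50% inhibition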
PDI turbidity: blocks human protein disulfide isomerase activity; P07237; PDI insulin aggregation turbidity, A650, 90 min; inhibition, % at 10 µM; 350,000 compounds, 0.052% hits; AID 588391;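 active = mean inhibition across replicates of 30% or more, whatever share of single replicates reach that level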
* = called active by the depositor; x = not tested or not shown. Only some compounds are listed: those with a hit (about 1% of all), similar ones and a draw of the others.

SMILES	CAL PDZ FP-1	CAL PDZ FP-2	RAD54 inh	ERp5 block	RAD52 anneal inh	PDI turbidity
COCCNC(=O)C[C@@H]1C[C@H]2c3cc(NC(=O)CC4CC4)ccc3O[C@H]2[C@@H](CO)O1	x	x	2	5	4	x
CCOc1cc(/C=N/n2c(C)nc3sc(C)c(C)c3c2=O)ccc1O	72*	0	x	-2	-1	-3
C[C@H](CO)N1C[C@H](C)[C@@H](CN(C)C(=O)C2CCCCC2)Oc2ncc(C#CC3CCCC3)cc2C1=O	x	x	-4	6	21	x
CCN1CCCC1CNC(=O)c1cc2c(C)nc3ccccc3c2o1 (centres undefined)	x	-2	28	x	x	4
COC(=O)C(NNc1ccccc1)(NC(=O)c1cccc(F)c1)C(F)(F)F (centres undefined)	50*	0	0	x	x	4
O=C(CC(=O)c1ccccc1)CC(O)(C=Cc1ccccc1)c1ccccc1 (centres undefined)	52*	0	-5	7	-19	0
O=C1CSCC(=O)N1Cc1ccc(Cl)c(Cl)c1	43*	x	-3	1	-6	1
CN1CCN(C(=O)C[C@@H]2CC[C@@H](NC(=O)Nc3ccccc3F)[C@@H](CO)O2)CC1	x	x	17	-1	4	x
CCOC(=O)c1oc2ccc(OC)cc2c1NC(=O)CN1CCN(C)CC1	x	0	x	x	x	8
Cc1noc(C)c1S(=O)(=O)N(C)C[C@@H]1OCCCC[C@H](C)Oc2ccc(NC(=O)Cc3ccccc3)cc2C(=O)N([C@@H](C)CO)C[C@H]1C	x	x	-7	1	-31	x
Cc1ccccc1OCC(=O)OCC(=O)c1cc(C)n(C2CC2)c1C	46*	-2	8	1	-19	5
COc1cccc(S(=O)(=O)N[C@H]2CC[C@H](CC(=O)NC3CCC3)O[C@@H]2CO)c1	x	x	-2	-2	-1	x
COc1ccccc1C#Cc1ccc2c(c1)[C@@H]1[C@@H](CCN1C(=O)c1ccccc1)[C@H](CO)N2	x	x	x	-3	18	x
O=C(CN1CCN(C(=O)c2ccco2)CC1)Nc1ccc(F)cc1F	89*	0	-4	-4	-1	8
C[C@H]1CCCCO[C@H](CN(C)Cc2ccc3c(c2)OCO3)[C@@H](C)CN([C@@H](C)CO)C(=O)c2cc(NS(=O)(=O)c3ccc(Cl)cc3)ccc2O1	x	x	-6	0	55*	x
C[C@H](CO)N1C[C@H](C)[C@H](CN(C)S(=O)(=O)c2cn(C)cn2)Oc2ncc(C#Cc3ccccc3)cc2C1=O	x	x	1	36*	0	x
CN(C)S(=O)(=O)c1ccc(N2CCOCC2)nc1	x	0	-16	x	x	2
C[C@H]1CCCCO[C@H](CN(C)Cc2ccncc2)[C@@H](C)CN([C@@H](C)CO)C(=O)c2cc(NC(=O)Nc3ccc(C(F)(F)F)cc3)ccc2O1	x	x	-7	2	57*	x
CC(=O)Nc1ccc2nc(-c3cccn3C)[nH]c2c1	35*	1	9	-1	-6	-5
C[C@@H]1CCCCO[C@H](CN(C)C(=O)Nc2ccc3c(c2)OCO3)[C@@H](C)CN([C@@H](C)CO)C(=O)c2cc(NS(=O)(=O)c3cn(C)cn3)ccc2O1	x	x	1	-5	5	x
O=C(c1cnccn1)N1CC[C@H]2[C@H](CO)Nc3ccc(C#Cc4cccnc4)cc3[C@H]21	x	x	-8	-2	12	x
COc1ccc(-c2cc3c(=O)n(CC(=O)NCc4ccc(F)cc4)ncn3n2)cc1	50*	-1	3	4	-5	x
Cc1ccc(C(c2nnnn2C2CCCCC2)N2CCc3ccccc32)cc1 (centres undefined)	74*	-1	x	x	x	6
COCN(C#N)c1nc(N(C)C)nc(N(C)C)n1	97*	0	x	15	-8	1
COCCNC(=S)Nc1cc2oc3ccccc3c2cc1OC	31*	0	7	-2	-22	-3
C[C@@H]1CN([C@@H](C)CO)C(=O)Cc2cc(NC(=O)Nc3ccccc3)ccc2O[C@@H]1CN(C)C(=O)Nc1cccc2ccccc12	x	x	0	0	1	x

Source: PubChem
